Reference: ChEMBL document CHEMBL3244414, “Structure-activity relationships among the O-acyl derivatives of leucomycin. Correlation of minimal inhibitory concentrations with binding to Escherichia coli ribosomes” (J Med Chem, 1977)
Values after ≈ are worked out from the molar mass of the structure shown.

Columns and labels:
Staphylococcus aureus = test: Antimicrobial activity against Staphylococcus aureus ATCC 6538P by agar dilution method; type: functional
How it was run: (§1)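 Read-out is the minimal inhibitory concentration, found by agar dilution against the named strain.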

Bacterial 70S ribosome = test: (§2) Displacement of [14C]erythromycin from Escherichia coli ribosomes after 30 mins by scintillation spectrometer analysis
How it was run: (§3)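 NH4Cl-washed E. coli ribosomes with [14C]erythromycin A and varied competitor concentrations in 0.01 M Tris-HCl pH 7.2, 0.1 M KCl, 0.004 M MgCl2, 0.01 M NH4Cl. Incubated 30 min at 24 °C, stopped by dilution in cold Tris/KCl/MgCl2 buffer, membrane-filtered, washed three times, dried, scintillation counted. Reports the concentration giving 50% inhibition of binding.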

[1] = molecular target: Bacterial 70S ribosome (Bacteria) (UniProt P0A7V0+P60723+P0AG67+P0A7R5+P0A7R9+P0A7S3+P0A7S9+P0AG59+P0ADZ4+P0A7T3+P0AG63+P0A7T7+P0A7U3+P0A7U7+P68679+P0A7V3+P0A7V8+P0A7W1+P02358+P02359+P0A7W7+P0A7X3+P0A7J3+P0A7J7+P0AA10+P0ADY3+P02413+P0ADY7+P0AG44+P0C018+P0A7K6+P0A7L0+P0A7L3+P0AG48+P61175+P0ADZ0+P60624+P68919+P0A7L8+P0A7M2+P0A7M6+P60422+P0AG51+P0A7N1+P0A7M9+P0A7N4+P0A7N9+P0A7P5+P0A7Q1+Q2EEQ2+P0A7Q6+P60438+P62399+P0AG55+P0A7K2); test: as §2; how it was run: as §3
Klebsiella pneumoniae = test: Antimicrobial activity against Klebsiella pneumoniae ATCC 10031 by agar dilution method; type: functional; how it was run: as §1
Bacillus spizizenii = test: Antimicrobial activity against Bacillus subtilis ATCC 6633 by agar dilution method; type: functional; how it was run: as §1
[2] = Staphylococcus aureus, ATCC 6538P, read-out: MIC
[3] = Klebsiella pneumoniae, ATCC 10031, read-out: MIC
[4] = Bacillus spizizenii, ATCC 6633, read-out: MIC

## CCCC(=O)O[C@H]1[C@H](C)O[C@@H](O[C@H]2[C@H](N(C)C)[C@@H](OC(=O)CCC(=O)O)[C@H](O[C@H]3[C@@H](CC=O)C[C@@H](C)[C@@H](OC(=O)CCC(=O)O)/C=C/C=C/C[C@@H](C)OC(=O)C[C@@H](O)[C@@H]3OC)O[C@@H]2C)C[C@@]1(C)O
Staphylococcus aureus; [2]
  MIC: 6.3 µg/mL (≈ 6.48 µM)
Bacterial 70S ribosome
  IC50: 2800 nM
[1]
  pK50: 5.6
Klebsiella pneumoniae; [3]
  MIC: 50 µg/mL (≈ 51.4 µM)
Bacillus spizizenii; [4]
  MIC: 3.1 µg/mL (≈ 3.19 µM)

## CCCC(=O)O[C@H]1[C@H](C)O[C@@H](O[C@H]2[C@H](N(C)C)[C@@H](OC(=O)CC)[C@H](O[C@H]3[C@@H](CC=O)C[C@@H](C)[C@@H](O)/C=C/C=C/C[C@@H](C)OC(=O)C[C@@H](O)[C@@H]3OC)O[C@@H]2C)C[C@@]1(C)O
Staphylococcus aureus; [2]
  MIC: 0.8 µg/mL (≈ 0.966 µM)
Bacterial 70S ribosome
  IC50: 13800 nM
[1]
  pK50: 4.9
Klebsiella pneumoniae; [3]
  MIC: 12.5 µg/mL (≈ 15.1 µM)
Bacillus spizizenii; [4]
  MIC: 1.6 µg/mL (≈ 1.93 µM)

## CCC(=O)O[C@H]1/C=C/C=C/C[C@@H](C)OC(=O)C[C@@H](OC(C)=O)[C@H](OC)[C@@H](O[C@@H]2O[C@H](C)[C@@H](O[C@H]3C[C@@](C)(O)[C@@H](OC(=O)CC(C)C)[C@H](C)O3)[C@H](N(C)C)[C@H]2O)[C@@H](CC=O)C[C@H]1C
Staphylococcus aureus; [2]
  MIC: 3.1 µg/mL (≈ 3.51 µM)
Bacterial 70S ribosome
  IC50: 1900 nM
[1]
  pK50: 5.7
Klebsiella pneumoniae; [3]
  MIC: 100 µg/mL (≈ 113 µM)
Bacillus spizizenii; [4]
  MIC: 0.4 µg/mL (≈ 0.452 µM)

## CCC(=O)O[C@H]1/C=C/C=C/C[C@@H](C)OC(=O)C[C@@H](O)[C@H](OC)[C@@H](O[C@@H]2O[C@H](C)[C@@H](O[C@H]3C[C@@](C)(O)[C@@H](OC(=O)C(C)CC)[C@H](C)O3)[C@H](N(C)C)[C@H]2O)[C@@H](CC=O)C[C@H]1C (some centres undefined)
Staphylococcus aureus; [2]
  MIC: 1.6 µg/mL (≈ 1.9 µM)
Bacterial 70S ribosome
  IC50: 1700 nM
[1]
  pK50: 5.8
Klebsiella pneumoniae; [3]
  MIC: 50 µg/mL (≈ 59.4 µM)
Bacillus spizizenii; [4]
  MIC: 0.8 µg/mL (≈ 0.95 µM)

## CO[C@@H]1[C@@H](O[C@@H]2O[C@H](C)[C@@H](O[C@H]3C[C@@](C)(O)[C@@H](OC(=O)CC(C)C)[C@H](C)O3)[C@H](N(C)C)[C@H]2O)[C@@H](CC=O)C[C@@H](C)[C@@H](O)/C=C/C=C/C[C@@H](C)OC(=O)C[C@H]1O (stereo in doubt; 2) [KITASAMYCIN]
Staphylococcus aureus
  MIC: 1.6 µg/mL (≈ 2.04 µM)
Bacterial 70S ribosome
  IC50: 1000 nM
[1]
  pK50: 6
Klebsiella pneumoniae
  MIC: 25 µg/mL (≈ 31.8 µM)
Bacillus spizizenii
  MIC: 0.4 µg/mL (≈ 0.509 µM)

## CO[C@@H]1[C@@H](O[C@@H]2O[C@H](C)[C@@H](O[C@H]3C[C@@](C)(O)[C@@H](OC(C)=O)[C@H](C)O3)[C@H](N(C)C)[C@H]2O)[C@@H](CC=O)C[C@@H](C)[C@@H](OC(C)=O)/C=C/C=C/C[C@@H](C)OC(=O)C[C@H]1O
Staphylococcus aureus; [2]
  MIC: 6.3 µg/mL (≈ 8.02 µM)
Bacterial 70S ribosome
  IC50: 2100 nM
[1]
  pK50: 5.7
Klebsiella pneumoniae; [3]
  MIC: 50 µg/mL (≈ 63.6 µM)
Bacillus spizizenii; [4]
  MIC: 3.1 µg/mL (≈ 3.94 µM)

## CCCC(=O)O[C@H]1[C@H](C)O[C@@H](O[C@H]2[C@H](N(C)C)[C@@H](OC(=O)CCC(=O)O)[C@H](O[C@H]3[C@@H](CC=O)C[C@@H](C)[C@@H](O)/C=C/C=C/C[C@@H](C)OC(=O)C[C@@H](O)[C@@H]3OC)O[C@@H]2C)C[C@@]1(C)O
Staphylococcus aureus; [2]
  MIC: 1.6 µg/mL (≈ 1.83 µM)
Bacterial 70S ribosome
  IC50: 1900 nM
[1]
  pK50: 5.7
Klebsiella pneumoniae; [3]
  MIC: 100 µg/mL (≈ 115 µM)
Bacillus spizizenii; [4]
  MIC: 0.8 µg/mL (≈ 0.917 µM)

## CCCC(=O)O[C@H]1[C@H](C)O[C@@H](O[C@H]2[C@H](N(C)C)[C@@H](O)[C@H](O[C@H]3[C@@H](CC=O)C[C@@H](C)[C@@H](OC(=O)C(Cl)Cl)/C=C/C=C/C[C@@H](C)OC(=O)C[C@@H](O)[C@@H]3OC)O[C@@H]2C)C[C@@]1(C)O
Staphylococcus aureus; [2]
  MIC: 1.6 µg/mL (≈ 1.81 µM)
Bacterial 70S ribosome
  IC50: 1300 nM
[1]
  pK50: 5.9
Klebsiella pneumoniae; [3]
  MIC: 25 µg/mL (≈ 28.3 µM)
Bacillus spizizenii; [4]
  MIC: 1.6 µg/mL (≈ 1.81 µM)

## CCC(=O)O[C@H]1[C@H](O[C@H]2[C@@H](CC=O)C[C@@H](C)[C@@H](OC(=O)CC)/C=C/C=C/C[C@@H](C)OC(=O)C[C@@H](OC(C)=O)[C@@H]2OC)O[C@H](C)[C@@H](O[C@H]2C[C@@](C)(O)[C@@H](OC(=O)CC(C)C)[C@H](C)O2)[C@@H]1N(C)C
Staphylococcus aureus; [2]
  MIC: 6.3 µg/mL (≈ 6.7 µM)
Bacterial 70S ribosome
  IC50: > 100000 nM
Klebsiella pneumoniae; [3]
  MIC: 100 µg/mL (≈ 106 µM)
Bacillus spizizenii; [4]
  MIC: 6.3 µg/mL (≈ 6.7 µM)
